Reference: the RNAGym collection of RNA variant scans (doi:10.1126/science.aae0568)
Fewer inactive variants are shown than the library holds.

B1: tRNA (parent)
chain: GUUCCGUUGGCGUAAUGGUAACGCGUCUCCCUCCUAAGGAGAAGACUGCGGGUUCGAGUCCCGUACGGAACG

Variants of: B1
Experiment: yeast fitness relative to wild type (ratio to wild type); higher = fitter; tRNA-Arg(CCU), competitive growth, 37 C, YPD
Summary of the method: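 Start and end populations of a pooled competition were compared by 100-nucleotide paired-end sequencing of gene amplicons. The Saccharomyces cerevisiae strains carried tRNA-Arg(CCU) gene variants at the native genomic locus, synthesised with a 3% per-site mutation rate at 69 sites, and competed in YPD at 37°C for 24 hours in six parallel replicates. Darwinian fitness relative to wild type was based on the change in genotype frequencies. Genotypes required ≥ 100 starting reads, and estimates < 0.5 were set to 0.5.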

| Variant | yeast fitness |
| --- | --- |
| GUUCCGUUGGCACAAUGGUAACGCGUCUCCCUUUUAAGGAGCAGACUGCAGGUUCGAGUCCCGUACGGAACG | ≤ 0.5 |
| GUUCCGUUGGCAUAAUGGCAACGCGUCUCCCUCGUAAGGAGAAGACUGCGGGUUCGAGUCCCGUAUGGUACG | 0.59 |
| GUUCCGUUGGCAGAAUGGUAACGCGUCUCCCUCCUAAGGAGAAGACUGCGGGUUCGAGUCUCGUACCGAACG | 0.678 |
| GUUCCGUUGGCAUAAUGGUAACGCGUCUCCCUCCUAAGGAGAAGACUGCGAGUUCGAGUCACGUACGGAACG | ≤ 0.5 |
| GUUCCGUUGGCAGAAUGGUAACGCGUCUCCCUCCUAAGGAGAAGACUGCGGGUUCGAGUCCCGUACGGAACG | 0.869 |
| GUUCCGUUGGCAUAAUGGUAACGCGUCUCCCUCCUAAGGAGAAGACUGCGGGUUCGAGUCCCCUACGGAACG | 0.704 |
| GUUCCGUUGGCAUAAUGGUAACGCGUCUCCCCCCUAAGGGGAAGACUGCGGGUUCGAGUCCCGUACGGAACG | ≤ 0.5 |
| GUUCCGUUGGCAUAAUGGUAACGCGUCUCCCUCCCAAGGAGAAGACUGCGGGUUCGAGUCCCGUACGGAACG | 0.83 |
| GUUCCGUUGGCAUAAUGGGAACGCGUCUCCCUCCUAAGGAGAAGACUGCGGGUUCGAGUCCCGUACGGAACG | 0.893 |
| GUUCCGUUGGCAUAAUGGUAACGCGUCUCCCUCCUAAGGAGAAGACUGCGAGUUCGAGUCCCGUACGGAACG | 0.883 |
| GUUCCGUUGGCAUAAUGGUAACGCGUCUCCCUCCUAAGGAGAAGACUGCGCGUUCGAGUCCCGUACGGAACG | 0.662 |
| GUUCCGUUGGCAUAAUGGUAACGCGUCUCCCUCCUAAGGAGAAGACUCCGGGUACGAGUCCCGUACGGAACG | 0.59 |
| GUUCCGUUGGCAUAAUGGUAACGCGUCUCCCUCCUAAGGAGAAGACUGCGGGUCCGAGUCCCGUACGGAACG | 0.797 |
| GUUCCGUUGGCAUAAUGGUAACGCGUCUCCCUCCUAAGGAGAAGACUGCGGGUACGAGUCCCGUACGGAACG | 0.679 |
| GUUCCGUUGGCAUAAUGGUAACGCGUCUCCCUCCUAAGGAGAAGACUACGGGUUCGAGUCCCGUACGGAACG | 0.819 |
| GUUCCGUUGGCAUAAUGGUAACGCGUCUCCCUCCUAAGGAGAAGACUGCGGGUUCGAGUCCCGCACGGAACG | 0.921 |
| GUUCCGUUGGCAUAACGGUAACGCGUCUCCCUCCUAAGGAGAAGACUGCGGGUUGGAGUCCCGUCCGGAACG | ≤ 0.5 |
| GUUCCGUUGGCAUAAUGGUAACGCGUCACCCUCCUAAGGAGAAGACUGCGGGUCCGAGUCCCGUACGGAACG | ≤ 0.5 |
| GUUCCGUUGGCAUAAUGGUAACGCGUCUCCCUCCUAAGGAGAAGACUGCGGCUUUGAGUCCCGUUCGGAACG | ≤ 0.5 |
| GUUCCGUUGGCAUAAUGGUAACGCGUCUCCCUCCUAAGGAGAAGACAGCGGGUUCGAGUCCCAUACGGUACG | 0.554 |
| GUUCCGUUGGCAUAAUGGUAACGCGUCUCCCUCCAAAGGAGAAGACUGCGGGUUCGAAUCCCGUACGAAACG | 0.561 |
| GUUCCGUUGGCAUAAUGGUAACGCGUCUCCCUCCUAAGGAGAAGACUACGGGUUCGGGUCCCGUACGCAACG | 0.569 |
| GUUCCGUUGGCAUAAAGGUAACGCGUCUCCCUCCUAAGCAGAAGACUGCGGGUCUGAGUCCCGUACGGAACG | ≤ 0.5 |
| GUUCCGUUGGCACAAUGGUAACGCGCCUCCCUCCUAAGGAGAAGACUGCGAGUUCGAGUCCCGUACGGAACG | ≤ 0.5 |
| GUUCCGUUGGCAUAAUGGUAACGCGUCUCCCUCCUAAGGAGAAGACUGCGCGUUCGAGUCCAGUACGGAACG | ≤ 0.5 |

| Variant | yeast fitness |
| --- | --- |
| GUUCCGUUGGCAAAAUGGUAACGCGUCUCCCUCCUAAGGAGCAGACUGCGGGUUCGAGUCCCGUACGGAUCG | ≤ 0.5 |
| GUUCCGUUGGCCUCAUGGUAACGCGUCUCCCUCCUAAGGAGAAGACUGCGGGUUCCACUCCCGUACGGAACG | ≤ 0.5 |
| GUUCCGUUGGCCUCAUGGUAACGCGCCUCCCUCCUAAGGGGAAGACUGCGGGUUCGAGUCCCGUAUGGUACG | 0.598 |
| GUUCCGUUGGCAUAAUGGUAACGCGACUCCGUCCUAAGGAGAAGACUGCGGGUUCGAGUCCCGUACGGAACG | 0.541 |
| GUUCCGUUGGCAUAAUGGUAACGCGUCGCCCUCCUAAGGAGAAGACUGCGGGUUCGAGUCCCGUACGGAACG | 0.607 |
| GUUCCGUUGGCAUAAUGGUAACGCGUCCCCCUCCUAAGGAGAAGACUGCGGGUUCGAGUCCCGUACGGAACG | 1.06 |
| GUUCCGUUGGCAUAAUGGUAACGCGUCUCCCUCCCAAGGAGAAGACUCCGGGUUCGAGUCCCGUACGGAACG | ≤ 0.5 |
| GUUCCGUUGGCAUAAUGGUAACGCGACUCCCUCCUAAGGAGAAGAUUGCGGGUUCGAGUCCCGUACGGAACG | 0.543 |
| GUUCCGUUGGCAUAAUGGUAACGCGUCUCCCACCUAAGGUCAAGAAUGCGGAUUCGAGUCCCGUACGGAACG | ≤ 0.5 |
| GUUCCGUUGGCAUAAUGGUAACGCGUCACCCUCCUAAGGUGAAGACUGCGGGUUCGAGUCCCGUACGGAACG | 0.647 |
| GUUCCGUUGGCAUAAUGGUAACGCGUCUCCCUCCUAAGGAGAAGACUGCGGGUUCAAGUCCCGUACGGAACG | 0.975 |
| GUUCCGUUGGCAUAAUGGUAACGCGUCUCCCUCCAAAGGAGAAGCCUGCGGGUUCGAGUCCCGUACGGAACG | 0.528 |
| GUUCCGUUGGCACAAUGGUAACGCGUCUCCCUCCUAAGGAGAAGACUGGGGGUUCGAGACCCGUACGGAACG | ≤ 0.5 |
| GUUCCGUUGGCACAAUGGUAACGCGUGUCCUUCAUAAGGAGAAGACUGCGGGUUCGAGUCCCGUACGGAACG | ≤ 0.5 |
| GUUCCGUUGGCAAGAUGGUAGCGCGUCUCCCUUCUAAGGAGAAGACUGCGGGUUCGAGUCCCGUACGGAACG | ≤ 0.5 |
| GUUCCGUUGGCAUAAUGGUAACGCGUCUCCCUCCUAAGGAGAAGACGGCGGGAUCGAGUACCGUACGGAACG | ≤ 0.5 |
| GUUCCGUUGGCAUAAUGGUAACGCGUCUCCCUCCUAAGGAGAAGACUGCUGGUUCGAGUCCCGUACGGAACG | 0.842 |
| GUUCCGUUGGCAUAAUGGUAACGCGUCUCCCUCCUAAGGAGAAGACUGCCGGUUCGAGUCCCGUACGGAACG | 0.757 |
| GUUCCGUUGGCAUAAUGGCAUCGCGUCUCCCUCCUAAGGAGAAGUCUGCAGGUUCGAGUCCCGUACGCUACG | ≤ 0.5 |
| GUUCCGUUGGCAUAAUGGGAACGCGUCUCCCUCCCAAGGUGAAGACUGCGGGUUCGAGUCCCGUACGGAACG | 0.521 |
| GUUCCGUUGGCAUAAUGGUAACGCGUCUCCCUCCUAAGGAGAAGACUGCGGCUUCGAGUCCCGUACGGAACG | 0.668 |
| GUUCCGUUGGCAAAAUGGUAACGCGUCUCCCUCCUAAGGACAAGCCUGCGGGUUCGAGUCCCGUAUGGAACG | ≤ 0.5 |
| GUUCCGUUGGCCUCAUGGUAACGCGUCUCCCUCCUAAGGAGAAGACUGCGGGUUCGAGUGCCGUACGGAACG | 0.618 |
| GUUCCGUUGGCAUAAUGGUAACGCGUCUCCCCCCUAAGGCGAAGACUGCGAGUUCGAGUCCCGUACGGAACG | ≤ 0.5 |
| GUUCCGUUGGCAUAAAGGUAACGCGUCUCCCUCCUAAGGAGAAGACUGCGGGUUCGAGUCCCGUACGGAACG | 0.974 |

| Variant | yeast fitness |
| --- | --- |
| GUUCCGUUGGCAUAAUGGUAACGCGUCUCCCUCCCAAGGAGAAGACUGCGGGUUCGAGUCCCGUAUGGAACG | 0.614 |
| GUUCCGUUGGCAUAAUGGCAACACGUCUCCCCCCUAAGGAGACGACUCCGGGUUCGAGUCCCGCACGGAACG | ≤ 0.5 |
| GUUCCGUUGGCAUAACGGUAACGCGUAUCCCUCCUAAGGAGAAGACUGCGGGUACGAGUCCCGUACGGAACG | ≤ 0.5 |
| GUUCCGUUGGCAUAAUGGGAACGCGUCUCCCUCCCAAGGUGAAGACUGCGGGUUCGAGUCACGUACGGAACG | ≤ 0.5 |
| GUUCCGUUGGCAGAAUGGCAGCGCGUCUCCCUCCUAAGGAGAAGACUGCGGAUUCGAGGCCCGUACGGAACG | ≤ 0.5 |
| GUUCCGUUGGCAUAAGGGUAACGCGUCUCCCUCCUAAGGAGAAGACUACGGGUUCGAGUCCCGUACGAAACG | 0.705 |
| GUUCCGUUGGCAUAAUGGUAACGCGUCUCCCUCCUAAGGAGAAGACUGCGGGUUCGAGCCCCGUACGGAACG | 0.993 |
| GUUCCGUUGGCAUAAUGGAAACGCGUCUCCCUCCUAAGGAAGAGACUGCGGGUUCGAUUCCCCUACGGAACG | ≤ 0.5 |
| GUUCCGUUGGCAUAAAGGUAACGCGUCUCCCUCCUAAGGAGAAGACUGCGGGUUCGAGUCCCGGACGGAACG | ≤ 0.5 |
| GUUCCGUUGGCAUAAUGGUAACGCGUCGCCCUCCCAAGGAGAAGACUGCGGGUUCGAGUCCCGUACGGAACG | ≤ 0.5 |
| GUUCCGUUGGCAUAAUGGUAACGCGUCUCCCUCCUAAGGAGAACACUGCGGGUUCGAGUCCCGUGCGGAACG | 0.649 |
| GUUCCGUUGGCAUAAUGGUAACGCGUCUCCCUCCUAAGGAGAACAGUGCGGGUUCGAGUCCCGUACGGAACG | 0.61 |
| GUUCCGUUGGCAUAAUGGUAACGCGUCUCCCCCCUAAGGAGACGACUGCGGGUUCGAGUCCCGUUCGGAACG | ≤ 0.5 |
| GUUCCGUUGGCAUAACGGUAACGCGUAUCCCUCCUAAGGAGAAGACUGCGGGUUCGAGUCCCGUACGGACCG | ≤ 0.5 |
| GUUCCGUUGGCAUAAUGGAAACGCGUCUCCGUCUUAAGGAGAAGACUGCGGGUUCGGGUCCCGUACGGAACG | ≤ 0.5 |
| GUUCCGUUGGCCUCAUGGUUUCGCGUCUCCCUACUAAGGAGAAGACUACGGGUUCGAGUCCUGUACGGAACG | ≤ 0.5 |
| GUUCCGUUGGCAUAAUGGGGACGCGUCUCCCUCCCAAGGUGAAGACUGCGGGUUCGAGUCCCGUACGGAACG | ≤ 0.5 |
| GUUCCGUUGGCAUAAUGGUAACGCGUCUCCCUCCUAAGGAGAAGACUGCGGGUUCGAGUCCCGUACCGAACG | 0.848 |
| GUUCCGUUGGCAUAAUGGUAACGCGUCUCCCUCCUAAGGAGAAGACUGCGGGUUCGAGUCCCGUACUGAACG | 0.797 |
| GUUCCGUUGGCAUAAUGGUAACGCGUCUCCCUCCUAAGGAGAAGACUGCGGGUUCGACUCCCAUACGGAACG | 0.615 |
| GUUCCGUUGGCAAAAUGGUAACGCGUCUCCCUCCUAAGGAGAAGACUGCGGGUUCGAGUCCCGUACUGAACG | 0.537 |
| GUUCCGUUGGCAUAAUGGUAACGCGCUUCCCUACUAAGGAGAAGCCUGCGGGUUCGAGUCCGGUACGGUACG | 0.553 |
| GUUCCGUUGGCAUAAUGGUAACGCGACUCCUUCCUAAGGAGAAGACUACGGGUUCGAGUCCCGUACGGAACG | 0.711 |
| GUUCCGUUGGCAUAAGGGUAACGCGUCUCCCUCCUAAGGAGAAGACUGUGGGUUCGAGUCCCAUACGGAACG | 0.705 |
| GUUCCGUUGGCAGAAUGGCAGCGCGUCUCCCUCCUAAGGAGAAGACUGUGGAUUCGAGGCCCGUACGGAACG | 0.525 |
